Measured values as given in ChEMBL document CHEMBL1125712 (J Med Chem, 1991).
Calls of active or inactive are those of the source. No cut-off for these calls is given here.

Legend:
[1] = Partition coefficient (logP); type: physicochemical; conditions: octanol/water
[2] = Compound was evaluated for the partition coefficient (octanol/pH 7.4 buffer); type: physicochemical
How it was run: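 Partition measured between n-octanol and pH 7.4 buffer.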

[3] = Compound was evaluated for the apparent pKa (dioxane/water) in the ratio 1:1; type: physicochemical; conditions: dioxane/water 1:1
[4] = Compound was evaluated for the apparent pKa (dioxane/water) the ratio 2:1; type: physicochemical; conditions: dioxane/water 2:1
[5] = molecular target: T1, Aldo-keto reductase family 1 member B1 (Rattus norvegicus, UniProt P07943); assay: Compound was tested for the inhibition of the rat lens aldose reductase using the substrate as glucose.
Rattus norvegicus [6] = assay: Compound was evaluated for the ED50(acute) in male Sprague-Dawley rats(n=4) treated with streptozotocin (85 mg/kg intravenously).; type: functional
How it was run: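 Streptozotocin-diabetic rats (85 mg/kg iv) dosed by oral gavage, aqueous suspension or solution, at 4, 7 and 24 h. Killed at 27 h. […] ED50 from log linear regression.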

Rattus norvegicus [7] = species: Rattus norvegicus; assay: Compound was tested for the inhibition of sorbitol accumulation in washed rat erythrocytes.
[8] = molecular target: T1, Aldo-keto reductase family 1 member B1; assay: Compound was tested for the inhibition of the rat lens aldose reductase using the substrate as glyceraldehyde
Rattus norvegicus [9] = assay: Compound was evaluated for the ED50(chronic) in male Sprague-Dawley rats(n=5) treated with streptozotocin (85 mg/kg intravenously).; conditions: oral
[10] = molecular target: T2, Aldo-keto reductase family 1 member B1 (Homo sapiens, UniProt P15121); assay: Compound was evaluated for its ability to inhibit the aldose reductase isolated from human placentae; Inactive at 10E-4 M
Homo sapiens = species: Homo sapiens; assay: Compound was tested for the inhibition of sorbitol accumulation in washed human erythrocytes.; type: functional
Rattus norvegicus [11] = assay: Compound was evaluated for the ED50(chronic) in male Sprague-Dawley rats(n=5) treated with streptozotocin (85 mg/kg intravenously).; conditions: oral; remark: listed apart in the source
[12] = molecular target: T2, Aldo-keto reductase family 1 member B1; assay: Inhibition of aldose reductase (aldo-keto reductase, AKR1B1) isolated from human placenta.
[13] = Compound was evaluated for the apparent pKa (dioxane/water)the ratio 2:1; type: physicochemical; conditions: dioxane/water 2:1
Rattus norvegicus [14] = assay: Compound was evaluated in vivo for the inhibition of sorbitol accumulation administered orally at a dose of 5 mg/kg.; type: functional; conditions: route oral
Rattus norvegicus [15] = assay: Compound was evaluated in vivo for the inhibition of sorbitol accumulation administered orally at a dose of 5 mg/kg; Not significant; type: functional, organism-based; set-up: dose 5 mg/kg
Rattus norvegicus [16] = assay: Compound was evaluated in vivo for the inhibition of sorbitol accumulation administered orally at a dose of 0.25 mg/kg.; type: functional; conditions: route oral
[17] = system: aldose reductase (Rattus norvegicus); assay: In vivo inhibition of sorbitol accumulation in the rat following 10 mg/kg p.o. administration.; conditions: at 10 mg/kg

| SMILES | logP [1] | logD [2] | pKa [3] | pKa [4] | IC50 [12] | ED50 (Rattus norvegicus [6]; iv) | ED50 (Rattus norvegicus [9]) | ED50 (Rattus norvegicus [11]) | other results |
| --- | --- | --- | --- | --- | --- | --- | --- | --- | --- |
| O=C(O)Cc1nn(Cc2nc3cc(C(F)(F)F)ccc3s2)c(=O)c2ccccc12 [ZOPOLRESTAT] | 3.43 | 0.55 | 5.46 | 6.38 |  | 3.6 mg/kg | 2 mg/kg |  | IC50 [5]: 0.01 µM; IC50 (Rattus norvegicus [7]): 0.22 µM; IC50 [8]: 0.041 µM |
| CN1C(C(=O)Nc2nccs2)=C(O)c2ccccc2S1(=O)=O [SUDOXICAM] |  |  |  |  |  |  |  |  | IC50 [10]: Not Active |
| COc1ccc2c(C(=S)N(C)CC(=O)O)cccc2c1C(F)(F)F [TOLRESTAT] |  |  |  |  |  |  |  | 26 mg/kg | IC50 (Homo sapiens): 0.015 µM |
| O=C1NC(=O)[C@@]2(CCOc3ccc(F)cc32)N1 [SORBINIL] |  |  |  |  |  |  |  | 0.8 mg/kg | inhibition in vivo at 0.25 mg/kg (Rattus norvegicus [16]): 40.1% |

The next lines start with results.

| logP [1] | logD [2] | pKa [3] | pKa [4] | IC50 [12] | SMILES | ED50 (Rattus norvegicus [6]; iv) | ED50 (Rattus norvegicus [9]) | ED50 (Rattus norvegicus [11]) | other results |
| --- | --- | --- | --- | --- | --- | --- | --- | --- | --- |
| 3.35 |  |  |  | 0.0031 µM | O=C(O)Cc1nn(Cc2nc3cc(Br)ccc3s2)c(=O)c2ccccc12 | 5.6 mg/kg | 4.9 mg/kg |  | pKa [13]: 6.35 |
| 2.42 | -0.3 | 5.49 | 6.35 | 0.0069 µM | O=C(O)Cc1nn(Cc2nc3cc(F)ccc3s2)c(=O)c2ccccc12 | 5.3 mg/kg | 5.3 mg/kg |  | inhibition in vivo at 5 mg/kg (Rattus norvegicus [14]): 60% |
|  |  |  |  | 0.11 µM | CC(C)c1ccc2c(CC(=O)O)nn(Cc3nc4ccccc4s3)c(=O)c2c1 |  |  |  | inhibition (Rattus norvegicus [15]): inactive |
| 3.01 | 0.05 | 5.47 | 6.38 | 0.0063 µM | O=C(O)Cc1nn(Cc2nc3cc(F)cc(F)c3s2)c(=O)c2ccccc12 |  |  | 4 mg/kg | ED50 (Rattus norvegicus [6]; oral): 3.2 mg/kg; inhibition [17]: 80% |
